ChEMBL document CHEMBL1143109, “Discovery of novel orally active ureido NPY Y5 receptor antagonists” (Bioorg Med Chem Lett, 2008)

Columns and labels:
[1] = tested on: Rattus norvegicus; assay: Reduction in body weight gain in po dosed Sprague-Dawley DIO rat after 28 days relative to control; assay type: functional, organism-based
In short: (§1)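 DIO rats weighing 700–800 g at start, n = 12/group, food and water ad libitum. Compound admixed into low fat diet for 28 days; delivered doses (1, 3 or 10 mg/kg/day) calculated from food consumption. Body composition by DEXA scanning, expressed as percent change from day 0 baseline; average plasma levels taken at the 10 mg/kg/day dose.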

[2] = tested on: Rattus norvegicus; assay: Decrease in adipose mass in po dosed Sprague-Dawley DIO rat after 28 days; assay type: functional, organism-based; in short: as §1
[3] = target: T1, Neuropeptide Y receptor type 5 (Rattus norvegicus) (UniProt Q63634); assay: Antagonist activity at rat NPY Y5 receptor expressed in HEK293 cells assessed as inhibition of forskolin-stimulated cAMP production; assay type: functional, cell-based
T1 sequence (whole entry): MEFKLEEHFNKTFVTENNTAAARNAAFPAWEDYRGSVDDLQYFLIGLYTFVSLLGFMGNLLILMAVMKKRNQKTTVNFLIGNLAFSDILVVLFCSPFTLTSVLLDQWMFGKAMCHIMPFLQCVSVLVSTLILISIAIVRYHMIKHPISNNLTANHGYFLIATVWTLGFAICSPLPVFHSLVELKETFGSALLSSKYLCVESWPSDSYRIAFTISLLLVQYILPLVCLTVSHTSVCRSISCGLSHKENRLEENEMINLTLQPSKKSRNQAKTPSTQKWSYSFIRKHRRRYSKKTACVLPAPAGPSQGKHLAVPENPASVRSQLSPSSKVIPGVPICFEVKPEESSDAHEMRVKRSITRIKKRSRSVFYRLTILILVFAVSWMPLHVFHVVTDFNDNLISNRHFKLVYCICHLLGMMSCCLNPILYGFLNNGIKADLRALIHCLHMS
In short: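 HEK293 cells expressing rat NPY Y5 receptor. Functional antagonism measured as the ability to overcome NPY inhibition of forskolin-stimulated cAMP production; reported as Kb.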

[4] = target: T2, 5-hydroxytryptamine receptor 3A (Homo sapiens) (UniProt P46098); assay: Inhibition of 5HT3 receptor at 10 uM
T2 sequence (whole entry): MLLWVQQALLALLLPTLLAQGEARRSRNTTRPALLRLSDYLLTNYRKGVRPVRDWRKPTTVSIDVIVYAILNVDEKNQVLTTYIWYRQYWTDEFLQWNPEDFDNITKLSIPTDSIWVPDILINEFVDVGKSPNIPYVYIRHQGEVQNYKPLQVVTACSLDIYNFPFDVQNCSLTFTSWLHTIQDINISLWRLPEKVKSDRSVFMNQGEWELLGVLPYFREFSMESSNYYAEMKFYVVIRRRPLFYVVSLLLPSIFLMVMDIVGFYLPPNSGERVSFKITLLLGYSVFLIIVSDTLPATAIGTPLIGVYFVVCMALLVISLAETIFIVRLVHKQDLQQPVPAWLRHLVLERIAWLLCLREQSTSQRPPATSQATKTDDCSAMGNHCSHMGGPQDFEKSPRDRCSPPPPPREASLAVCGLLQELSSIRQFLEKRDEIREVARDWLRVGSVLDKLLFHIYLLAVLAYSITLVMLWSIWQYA
In short: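 Counterscreen panel of 60 receptors, enzymes and ion channels; inhibition of binding measured at 10 µM.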

Compound: CC(=O)N1CCC(N(C)C(=O)N[C@H]2CC[C@H](c3cc(F)cc(F)c3)CC2)CC1
- Activity [1]: Dose-dependent effect
- Activity [2]: Dose-dependent effect
- Kb [3]: 2.7 nM
- inhibition [4]: < 10%
